The text below walks through data of PMC2865690 (ChemMedChem, 2009).

Series [1] has as its system mGluR5. Description: mGluR5 potentiation. The class given is cell-based. As to conditions: read-out: Potentiator EC50; at an EC20 concentration of glutamate; average of at least three determinations. The procedure, abridged: (§1)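 Calcium fluorescence recorded continuously on mGluR5. Test compound added alone at t = 4 s, then an EC20 concentration of glutamate added 140 s later. Agonism is read from the response to compound alone; potentiation from the response to EC20 glutamate. Full concentration-response curves, up to 30 μM, give EC50s.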

Series [2] has as its system mGluR5. Description: Fold-shift assay of the glutamate concentration-response curve. The class given is cell-based. Conditions: 1 μM compound; leftward shift.
The subject of series [3] is mGluR5. Description: mGluR5 allosteric agonist activity, compound alone without glutamate. The class given is cell-based. The procedure, abridged:
as §1

For series [4] the following is noted: cited from earlier work.

Turning to `O=C(c1ccc(F)cc1)N1CCCC(c2nc(-c3ccc(F)cc3)no2)C1` (stereo not drawn) [16a], in series [1], the EC50 (in general, the concentration giving half of the maximal effect) worked out at 1680 ± 3620 nM.

As for `O=C(c1ccc(F)cc1)N1CCC[C@H](c2nc(-c3ccc(F)cc3)no2)C1` [ADX-47273], the “Fold shift of the glutamate CRC” value in series [2] was determined as 9 fold. Besides, the “Allosteric agonist % Glu Max” value in series [3] is 65%. The EC50 in series [3] (read-out: Allosteric agonist EC50, absence of an EC20 of glutamate) worked out at 9500 nM; in series [1] it was 168 ± 28 nM.

In the case of `N#Cc1cccc(C(=O)Nc2cc(-c3ccccc3)nn2-c2ccccc2)c1` [CDPPB], in series [4], the “Solubility in most vehicles” value is reported as “poor solubility”.
